Our source for the folding enthalpy and Tm values is the array DNA melting data of Ke et al. (doi:10.1101/2024.01.08.574731).

Data set [1] can be described thus: folding enthalpy; higher = less favourable; fluorescence melt of hairpins on a sequencing array, two-state fit. The note with it: sodium 0.088 M. In a few lines: (§1)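 In 50 mM Na-HEPES pH 8.0 containing 25 mM NaCl, hairpins from the library on a sequenced MiSeq flow cell were imaged for Cy3 fluorescence at 2.5 °C steps up to 60 °C, with Cy3 and quencher oligos annealed. After normalisation to pre-quench Cy3 and to control constructs, two-state fits with bootstrapping gave melting temperature and folding enthalpy. Four replicates were combined by inverse-variance weighting, and fitted temperatures were shifted up by 9.35 °C to match UV melts.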

Data set [2] is described as follows: melting temperature; fluorescence melt of hairpins on a sequencing array, two-state fit, raised by 9.35 °C to match UV melts. The note with it: sodium 0.088 M. The method, boiled down:
as §1

On to GATCAGCACCTGATC ((((((...)))))), for which, in data set [1], the folding enthalpy is -31.1 kcal/mol. Further, the Tm in data set [2] stood at 48.3 °C.

GCGGAGCGAAAGCATCGC (((..((....))..))): the folding enthalpy in data set [1] is -15.7 kcal/mol. Further, the Tm in data set [2] was 55.7 °C.

With GATCTTATCTAAGATC ((((((....)))))), the folding enthalpy in data set [1] is -41.9 kcal/mol. For the same sequence, in data set [2], the Tm is 45.2 °C.

Consider GTTAAACGAAAGTTAAC (((.(((....)))))), for which the folding enthalpy in data set [1] is -17.2 kcal/mol. In addition, the Tm in data set [2] was determined as 34.6 °C.

For GTGGCGGCGAAAGCCCAC (((..(((....)))))), in data set [1], the folding enthalpy was -15 kcal/mol. In addition, the Tm in data set [2] turned out to be 54 °C.

Consider GATCTGATTCAGATC ((((((...)))))), for which, in data set [1], the folding enthalpy is -35.8 kcal/mol. Moreover, in data set [2], the Tm was determined as 48.7 °C.

For GCTCTGGGAAACTGGAGC ((((..(....)..)))), in data set [1], the folding enthalpy is -34.1 kcal/mol. Besides, the Tm in data set [2] came to 45.9 °C.

For the sequence GAATGACGAAAGTCGTTC (((.(((....))).))), the folding enthalpy in data set [1] is -34.4 kcal/mol. For the same sequence, the Tm in data set [2] was 54.7 °C.

Take CTAGTGAAAACTAG (((((....))))): in data set [1], the folding enthalpy is -15 kcal/mol. Moreover, in data set [2], the Tm was found to be 42.4 °C.

On to GATGTCGGAAACGGTATC (((..((....))..))), for which, in data set [1], the folding enthalpy is -21.2 kcal/mol. Moreover, the Tm in data set [2] was found to be 31.6 °C.

GATGGGGCGAAAGCCATC (((..(((....)))))): in data set [1], the folding enthalpy was -12 kcal/mol. For the same sequence, the Tm in data set [2] is 38.1 °C.

As to GATGGCGAAAGCCTAATC ((((((....)))..))), the folding enthalpy in data set [1] is -9.84 kcal/mol. Further, in data set [2], the Tm was found to be 32 °C.

Turning to GTTGACGAAAGTCAAAAC ((((((....)))..))), the folding enthalpy in data set [1] is -11.5 kcal/mol. Also, the Tm in data set [2] amounted to 38.4 °C.

With GCCCGCGAAAGCGAAGGC ((((((....)))..))), in data set [1], the folding enthalpy is -24.8 kcal/mol. The Tm in data set [2] is 63.3 °C.

GGGCAACGAAAGTTACCC (((.(((....))).))): the folding enthalpy in data set [1] is -38.9 kcal/mol. Moreover, the Tm in data set [2] is 52.2 °C.

Take CGCGGACGTTTCCGCG ((((((....)))))): the folding enthalpy in data set [1] is -31.9 kcal/mol. Also, in data set [2], the Tm came out at 69.2 °C.

With GATCTTGTTAAAGATC ((((((....)))))), the folding enthalpy in data set [1] was -37.3 kcal/mol. The Tm in data set [2] amounted to 53.7 °C.

On to GACCCCGAAAGGGTAGTC ((((((....)))..))), for which the folding enthalpy in data set [1] is -15 kcal/mol. The Tm in data set [2] came out at 44.4 °C.

Regarding GATCACAAAAGTGATC ((((((....)))))), the folding enthalpy in data set [1] was -36.8 kcal/mol. In addition, the Tm in data set [2] came out at 54.7 °C.

For the sequence GATCTCTGGCGAGATC ((((((....)))))), the folding enthalpy in data set [1] was -33.6 kcal/mol. For the same sequence, the Tm in data set [2] is 51.6 °C.

For GCGATAGGTCGC ((((....)))), in data set [1], the folding enthalpy was -24.5 kcal/mol. Moreover, the Tm in data set [2] was determined as 51.4 °C.

As for GCGGCGAACCGC ((((....)))), the folding enthalpy in data set [1] is -18.9 kcal/mol. The Tm in data set [2] came to 56.9 °C.

Consider GCACTGCGAAAGCACTGC (((.(((....))).))), for which, in data set [1], the folding enthalpy is -28.1 kcal/mol. In data set [2], the Tm stood at 44.4 °C.

For the sequence GGGGTCGAAAGACTGCCC ((((((....)))..))), the folding enthalpy in data set [1] was -16.2 kcal/mol. Further, the Tm in data set [2] worked out at 41.5 °C.

For GTACATGAAAATGTAC ((((((....)))))), in data set [1], the folding enthalpy is -33.9 kcal/mol. In data set [2], the Tm was found to be 51.2 °C.

For the sequence GCCCTCTCGAAAGAGGGC (((..(((....)))))), the folding enthalpy in data set [1] is -40.5 kcal/mol. In addition, the Tm in data set [2] came out at 68.1 °C.

For GCCGAGTCGAAAGACGGC (((..(((....)))))), the folding enthalpy in data set [1] is -21.2 kcal/mol. In addition, the Tm in data set [2] was 56.6 °C.

For GATCATAGCGATGATC ((((((....)))))), the folding enthalpy in data set [1] was -44.1 kcal/mol. For the same sequence, in data set [2], the Tm is 46.9 °C.

As to CGCGGAAAAACAACCGCG ((..............)), the folding enthalpy in data set [1] was -26.4 kcal/mol. The Tm in data set [2] is 49.8 °C.

Consider GTAGACGGAAACATCTAC (((((.(....).))))), for which, in data set [1], the folding enthalpy was -21 kcal/mol. In addition, the Tm in data set [2] worked out at 31 °C.

Turning to GTGGGTGGAAACGCCTAC ((.((.(....).)).)), in data set [1], the folding enthalpy was -25.3 kcal/mol. For the same sequence, in data set [2], the Tm came to 41.9 °C.

With GATCTTCCATAAGATC ((((((....)))))), in data set [1], the folding enthalpy was -33.9 kcal/mol. Also, the Tm in data set [2] was 43.4 °C.

As for GATCAATTGATTGATC ((((((....)))))), in data set [1], the folding enthalpy was -36.5 kcal/mol. The Tm in data set [2] is 47.2 °C.

Take GCGAATGGAAACGTTCGC (((((.(....).))))): in data set [1], the folding enthalpy is -38.4 kcal/mol. For the same sequence, the Tm in data set [2] came out at 56.7 °C.

On to GTTCCCCCGAAAGGGAAC (((..(((....)))))), for which the folding enthalpy in data set [1] was -34.7 kcal/mol. In data set [2], the Tm was 51.6 °C.

Turning to GCCGAGCGAAAGCCGGGC (((..((....))..))), the folding enthalpy in data set [1] is -13.3 kcal/mol. The Tm in data set [2] came out at 67.2 °C.

For GCCTCGCGAAAGCGTCGC ((..(((....)))..)), the folding enthalpy in data set [1] is -12.2 kcal/mol. Moreover, in data set [2], the Tm stood at 43.1 °C.

Regarding GCGAGACCTCGC ((((....)))), in data set [1], the folding enthalpy was -13.8 kcal/mol. In data set [2], the Tm turned out to be 56.5 °C.
